Laboratory results: ChEMBL document CHEMBL4138242, “Synthesis and antibacterial evaluation of novel cationic chalcone derivatives possessing broad spectrum antibacterial activity” (Eur J Med Chem, 2018)
Calls of active or inactive are those of the source.

Columns and labels:
[1] = system: Staphylococcus aureus; experiment: Antibacterial activity against Staphylococcus aureus ATCC 29213 after 16 to 20 hrs by broth microdilution method; format: functional
Procedure, shortened: (§1)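 Broth microdilution per CLSI. Bacteria grown 4-6 h (about 10⁸ CFU/mL), then diluted to about 10⁶ CFU/mL. Medium: Mueller-Hinton broth, except Luria-Bertani broth for E. coli. Compounds in sterile water, twofold series 256-0.5 µg/mL, mixed 1:1 with inoculum, 37 °C for 16-20 h. MIC is the lowest concentration without visible growth. Duplicate wells; experiment repeated at least twice.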

[2] = system: Enterococcus faecalis; experiment: Antibacterial activity against Enterococcus faecalis ATCC 29212 after 16 to 20 hrs by broth microdilution method; format: functional; procedure, shortened: as §1
[3] = system: Escherichia coli; experiment: Antibacterial activity against Escherichia coli ATCC 25922 after 16 to 20 hrs by broth microdilution method; format: functional; procedure, shortened: as §1
[4] = system: Salmonella enterica; experiment: Antibacterial activity against Salmonella enterica ATCC 13076 after 16 to 20 hrs by broth microdilution method; format: functional; procedure, shortened: as §1
[5] = Hemolytic activity in sheep RBC after 1 hr; format: ADME, cell-based, Ovis aries, Erythrocyte; details: sheep red blood cells (erythrocytes)
Procedure, shortened: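 Sheep red blood cells (150 µL suspension) mixed with 50 µL of compound dilutions (5120-10 µg/mL), 1 h at 37 °C, then centrifuged. Supernatant read at 540 nm. Percent hemolysis calculated relative to RBC-only control (0%) and 0.1% Triton X-100 (100%).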

[6] = system: Staphylococcus aureus; experiment: Antibacterial activity against methicillin-resistant Staphylococcus aureus clinical isolate 1105183 cono7 after 16 to 20 hrs by broth microdilution method; format: functional
Procedure, shortened: (§2)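 CLSI broth microdilution in Mueller-Hinton broth. A 4-6 h culture was diluted to about 10⁶ CFU/mL and mixed 1:1 with compound dilutions prepared at 256 to 0.5 µg/mL from aqueous stocks. Plates were incubated at 37 °C for 16-20 h and read visually for MIC. Each concentration was run in duplicate, and the experiment was repeated at least twice. Vancomycin and meropenem were comparators.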

[7] = system: Staphylococcus aureus; experiment: Antibacterial activity against methicillin-resistant Staphylococcus aureus clinical isolate 20130911034sau after 16 to 20 hrs by broth microdilution method; format: functional; procedure, shortened: as §2
[8] = system: Staphylococcus aureus; experiment: Antibacterial activity against methicillin-resistant Staphylococcus aureus clinical isolate 0831010 after 16 to 20 hrs by broth microdilution method; format: functional; procedure, shortened: as §2
[9] = system: Staphylococcus aureus; experiment: Antibacterial activity against methicillin-resistant Staphylococcus aureus clinical isolate 1104060 after 16 to 20 hrs by broth microdilution method; format: functional; procedure, shortened: as §2
[10] = system: Staphylococcus aureus; experiment: Antibacterial activity against methicillin-resistant Staphylococcus aureus clinical isolate 20131012632sau after 16 to 20 hrs by broth microdilution method; format: functional; procedure, shortened: as §2
[11] = system: Staphylococcus aureus; experiment: Antibacterial activity against methicillin-resistant Staphylococcus aureus clinical isolate 1207007 after 16 to 20 hrs by broth microdilution method; format: functional; procedure, shortened: as §2
[12] = system: Staphylococcus aureus; experiment: Antibacterial activity against methicillin-resistant Staphylococcus aureus clinical isolate 1-may after 16 to 20 hrs by broth microdilution method; format: functional; procedure, shortened: as §2
[13] = system: Staphylococcus aureus; experiment: Antibacterial activity against methicillin-resistant Staphylococcus aureus clinical isolate 0906202 after 16 to 20 hrs by broth microdilution method; format: functional; procedure, shortened: as §2
[14] = system: Staphylococcus aureus; experiment: Antibacterial activity against methicillin-resistant Staphylococcus aureus clinical isolate 1208143 after 16 to 20 hrs by broth microdilution method; format: functional; procedure, shortened: as §2
[15] = system: Klebsiella pneumoniae; experiment: Antibacterial activity against drug-resistant carbapenemase producing Klebsiella pneumoniae clinical isolate KP-14-8 after 16 to 20 hrs by broth microdilution method; format: functional; procedure, shortened: as §2
[16] = system: Klebsiella pneumoniae; experiment: Antibacterial activity against drug-resistant carbapenemase producing Klebsiella pneumoniae clinical isolate KP-13-45 after 16 to 20 hrs by broth microdilution method; format: functional; procedure, shortened: as §2
[17] = system: Klebsiella pneumoniae; experiment: Antibacterial activity against drug-resistant carbapenemase producing Klebsiella pneumoniae clinical isolate KP-14-3 after 16 to 20 hrs by broth microdilution method; format: functional; procedure, shortened: as §2
[18] = system: Klebsiella pneumoniae; experiment: Antibacterial activity against drug-resistant carbapenemase producing Klebsiella pneumoniae clinical isolate KP-14-1 after 16 to 20 hrs by broth microdilution method; format: functional; procedure, shortened: as §2
[19] = system: Klebsiella pneumoniae; experiment: Antibacterial activity against drug-resistant carbapenemase producing Klebsiella pneumoniae clinical isolate KP-14-4 after 16 to 20 hrs by broth microdilution method; format: functional; procedure, shortened: as §2
[20] = system: Klebsiella pneumoniae; experiment: Antibacterial activity against drug-resistant carbapenemase producing Klebsiella pneumoniae clinical isolate KP-13-54 after 16 to 20 hrs by broth microdilution method; format: functional; procedure, shortened: as §2
[21] = system: Klebsiella pneumoniae; experiment: Antibacterial activity against drug-resistant carbapenemase producing Klebsiella pneumoniae clinical isolate KP-14-2 after 16 to 20 hrs by broth microdilution method; format: functional; procedure, shortened: as §2
[22] = system: Klebsiella pneumoniae; experiment: Antibacterial activity against drug-resistant carbapenemase producing Klebsiella pneumoniae clinical isolate EC-13-23 after 16 to 20 hrs by broth microdilution method; format: functional; procedure, shortened: as §2
[23] = system: Klebsiella pneumoniae; experiment: Antibacterial activity against drug-resistant carbapenemase producing Klebsiella pneumoniae clinical isolate KP-14-5 after 16 to 20 hrs by broth microdilution method; format: functional; procedure, shortened: as §2
[24] = system: Klebsiella pneumoniae; experiment: Antibacterial activity against drug-resistant carbapenemase producing Klebsiella pneumoniae clinical isolate KP-13-55 after 16 to 20 hrs by broth microdilution method; format: functional; procedure, shortened: as §2
[25] = system: Klebsiella pneumoniae; experiment: Antibacterial activity against drug-resistant carbapenemase producing Klebsiella pneumoniae clinical isolate KP-14-45 after 16 to 20 hrs by broth microdilution method; format: functional; procedure, shortened: as §2
[26] = system: Klebsiella pneumoniae; experiment: Antibacterial activity against drug-resistant carbapenemase producing Klebsiella pneumoniae clinical isolate KP-14-18 after 16 to 20 hrs by broth microdilution method; format: functional; procedure, shortened: as §2
[27] = system: Escherichia coli; experiment: Antibacterial activity against drug-resistant NDM1 producing Escherichia coli clinical isolate EC-13-49 after 16 to 20 hrs by broth microdilution method; format: functional; procedure, shortened: as §2
[28] = system: Escherichia coli; experiment: Antibacterial activity against drug-resistant NDM1 producing Escherichia coli clinical isolate Ecl-14-58 after 16 to 20 hrs by broth microdilution method; format: functional; procedure, shortened: as §2
[29] = system: Escherichia coli; experiment: Antibacterial activity against drug-resistant NDM1 producing Escherichia coli clinical isolate KP-13-58 after 16 to 20 hrs by broth microdilution method; format: functional; procedure, shortened: as §2
[30] = system: Escherichia coli; experiment: Antibacterial activity against drug-resistant NDM1 producing Escherichia coli clinical isolate Ecl-13-62 after 16 to 20 hrs by broth microdilution method; format: functional; procedure, shortened: as §2
[31] = system: Escherichia coli; experiment: Antibacterial activity against drug-resistant NDM1 producing Escherichia coli clinical isolate EC-14-54 after 16 to 20 hrs by broth microdilution method; format: functional; procedure, shortened: as §2
[32] = system: Escherichia coli; experiment: Antibacterial activity against drug-resistant NDM1 producing Escherichia coli clinical isolate Ecl-14-59 after 16 to 20 hrs by broth microdilution method; format: functional; procedure, shortened: as §2
[33] = system: Escherichia coli; experiment: Antibacterial activity against drug-resistant NDM1 producing Escherichia coli clinical isolate EA-14-61 after 16 to 20 hrs by broth microdilution method; format: functional; procedure, shortened: as §2
[34] = system: Escherichia coli; experiment: Antibacterial activity against drug-resistant NDM1 producing Escherichia coli clinical isolate Ecl-14-56 after 16 to 20 hrs by broth microdilution method; format: functional; procedure, shortened: as §2
[35] = system: Escherichia coli; experiment: Antibacterial activity against drug-resistant NDM1 producing Escherichia coli clinical isolate 1460 after 16 to 20 hrs by broth microdilution method; format: functional; procedure, shortened: as §2
[36] = system: Escherichia coli; experiment: Antibacterial activity against drug-resistant NDM1 producing Escherichia coli clinical isolate SM-15-84 after 16 to 20 hrs by broth microdilution method; format: functional; procedure, shortened: as §2
[37] = system: Escherichia coli; experiment: Antibacterial activity against drug-resistant NDM1 producing Escherichia coli clinical isolate CF-15-61 after 16 to 20 hrs by broth microdilution method; format: functional; procedure, shortened: as §2
[38] = system: Escherichia coli; experiment: Antibacterial activity against drug-resistant NDM1 producing Escherichia coli clinical isolate CF-13-61 after 16 to 20 hrs by broth microdilution method; format: functional; procedure, shortened: as §2
[39] = system: Staphylococcus aureus; experiment: Induction of cytoplasmic membrane depolarization in Staphylococcus aureus ATCC 29213 at 10 to 20 ug/ml measured every 2 mins for 12 mins by DiSC35 dye-based fluorescence assay; format: functional, organism-based
Procedure, shortened: (§3)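 Mid-log cells (~10⁸ CFU/mL) were suspended in PBS (S. aureus) or HEPES/glucose/KCl with EDTA (E. coli). They were preloaded with DiSC3(5) for 30 min (S. aureus) or 40 min (E. coli), and baseline fluorescence was read for 8 min. Compound was added to 20 µg/mL final, and fluorescence (ex 622/em 670 nm) was read every 2 min for 12 min. Water served as control.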

[40] = system: Escherichia coli; experiment: Induction of cytoplasmic membrane depolarization in Escherichia coli ATCC 25922 at 10 to 20 ug/ml measured every 2 mins for 12 mins by DiSC35 dye-based fluorescence assay; format: functional, organism-based; procedure, shortened: as §3
[41] = system: Staphylococcus aureus; experiment: Induction of inner membrane permeabilization in Staphylococcus aureus ATCC 29213 at 10 to 20 ug/ml measured every 2 mins for 12 mins by propidium iodide staining-based fluorescence assay; format: functional, organism-based
Procedure, shortened: (§4)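 Mid-log cells (~10⁸ CFU/mL) were suspended in PBS (S. aureus) or HEPES/glucose/KCl (E. coli). They were preincubated with propidium iodide for 30 min (S. aureus) or 40 min (E. coli), and baseline fluorescence was read for 8 min. Compound was added to 20 µg/mL final, and fluorescence (ex 535/em 617 nm) was read every 2 min for 12 min.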

[42] = system: Escherichia coli; experiment: Induction of inner membrane permeabilization in Escherichia coli ATCC 25922 at 10 to 20 ug/ml measured every 2 mins for 12 mins by propidium iodide staining-based fluorescence assay; format: functional, organism-based; procedure, shortened: as §4

CCCCCCCC[N+](C)(C)CC(=O)Nc1ccc(C(=O)/C=C/c2ccccc2C(F)(F)F)cc1.[Cl-]
0.5 µg/mL: MIC [7] | MIC [8] | MIC [12]
16 µg/mL: MIC [4] | MIC [9] | MIC [24] | MIC [26] | MIC [31]
8 µg/mL: MIC [3] | MIC [15] | MIC [16] | MIC [17] | MIC [19] | MIC [23] | MIC [25] | MIC [27] | MIC [28] | MIC [30] | MIC [32] | MIC [33] | MIC [35]
active: Activity [39] | Activity [40] | Activity [41] | Activity [42]
4 µg/mL: MIC [2] | MIC [10] | MIC [20] | MIC [22] | MIC [34] | MIC [37] | MIC [38]
> 128 µg/mL: MIC [18] | MIC [21]
128 µg/mL: MIC [36]
136 µg/mL: HC50 at 1 h [5]
2 µg/mL: MIC [1] | MIC [11]
1 µg/mL: MIC [6] | MIC [13] | MIC [14] | MIC [29]

CCCCCCCC[N+](C)(C)CC(=O)Nc1ccc(C(=O)/C=C/c2cccc(Cl)c2)cc1.[Cl-]
4 µg/mL: MIC [3] | MIC [4] | MIC [13] | MIC [15] | MIC [16] | MIC [17] | MIC [19] | MIC [20] | MIC [22] | MIC [23] | MIC [27] | MIC [28] | MIC [30] | MIC [31] | MIC [32] | MIC [33] | MIC [34] | MIC [35]
2 µg/mL: MIC [1] | MIC [10]
0.5 µg/mL: MIC [7] | MIC [8] | MIC [11]
16 µg/mL: MIC [36] | MIC [38]
active: Activity [39] | Activity [40] | Activity [41] | Activity [42]
186 µg/mL: HC50 at 1 h [5]
1 µg/mL: MIC [2] | MIC [6] | MIC [12] | MIC [14] | MIC [29]
8 µg/mL: MIC [9] | MIC [18] | MIC [21] | MIC [24] | MIC [25] | MIC [26] | MIC [37]
